From ChEMBL document CHEMBL4619796, “Discovery of 3-Quinazolin-4(3H)-on-3-yl-2,N-dimethylpropanamides as Orally Active and Selective PI3Kα Inhibitors” (ACS Med Chem Lett, 2020)
pIC50: −log10 of the molar value.

Experiments:
[1] = Volume of distribution in BALB/c mouse at 1 mg/kg, iv by HPLC analysis; conditions: in vivo
[2] = tested on: Mus musculus; test: In vivo inhibition of PI3K in po dosed BALB/c nude mouse xenografted with PI3KCA mutant human BT474 cells assessed as reduction in AKT phosphorylation administered once daily measured after 1 to 4 hrs by Western blot analysis; assay type: functional, organism-based; conditions: BT-474
Outline: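 Mice bearing BT-474 subcutaneous xenografts were dosed orally in vehicle 0.5% MC + 0.2% Tween 80. Tumor Akt phosphorylation was assessed for time and dose dependence.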

[3] = molecular target: Phosphatidylinositol 4,5-bisphosphate 3-kinase catalytic subunit beta isoform (Homo sapiens, UniProt P42338); test: Inhibition of PI3Kbeta in human MDA-MB-468 cells assessed as reduction in AKT phosphorylation at residue S473 measured after 30 mins by sandwich ELISA
[4] = Cmax in BALB/c mouse at 10 mg/kg, po by HPLC analysis; assay type: ADME, organism-based; design: dose 10 mg/kg, route oral; conditions: in vivo
[5] = tested on: BT-474; test: Antitumor activity against PI3KCA mutant human BT474 cells xenografted in BALB/c nude mouse assessed as tumor growth inhibition at 15 mg/kg, po administered once daily and measured after 30 days by caliper method relative to control; assay type: functional; conditions: BT-474, po, 720 h, read-out: TGI
[6] = Protein binding in CD-1 mouse plasma measured after 4 hrs by LC-MS/MS analysis; assay type: ADME, cell-free; conditions: read-out: PPB (converted)
[7] = Metabolic stability in cynomolgus monkey liver microsomes assessed as parent compound remaining at 10 uM preincubated for 10 mins in water bath followed by NADPH addition and measured after 60 mins by LC-MS/MS analysis; assay type: ADME, Macaca fascicularis, Microsome; conditions: read-out: Stability
[8] = Half life in BALB/c mouse at 1 mg/kg, iv by HPLC analysis; conditions: in vivo
[9] = Protein binding in human plasma measured after 4 hrs by LC-MS/MS analysis; assay type: ADME, cell-free; conditions: read-out: PPB (converted)
[10] = molecular target: Phosphatidylinositol 4,5-bisphosphate 3-kinase catalytic subunit alpha isoform (Homo sapiens, UniProt P42336); test: Inhibition of PI3Kalpha (unknown origin) using PIP2:3PS peptide as substrate preincubated for 15 mins followed by ATP addition at Km concentration and further incubated for 150 mins by ADP-Glo assay
[11] = Metabolic stability in Beagle dog liver microsomes assessed as parent compound remaining at 10 uM preincubated for 10 mins in water bath followed by NADPH addition and measured after 60 mins by LC-MS/MS analysis; assay type: ADME, Canis lupus familiaris, Microsome; conditions: read-out: Stability
[12] = Clearance in BALB/c mouse at 1 mg/kg, […] by HPLC analysis; assay type: ADME, organism-based; conditions: in vivo
[13] = Clearance in Beagle dog cryopreserved hepatocytes incubated for 10 mins under shaking condition by LC-MS/MS analysis; assay type: ADME, cell-based, Canis lupus familiaris, Hepatocyte; conditions: read-out: CLH
[14] = molecular target: T1, Phosphatidylinositol 4,5-bisphosphate 3-kinase catalytic subunit delta isoform (Homo sapiens, UniProt O00329); test: Inhibition of PI3Kdelta in human Jeko1 cells assessed as reduction in AKT phosphorylation at residue S473 measured after 2 hrs by sandwich ELISA
T1 sequence (O00329 whole entry): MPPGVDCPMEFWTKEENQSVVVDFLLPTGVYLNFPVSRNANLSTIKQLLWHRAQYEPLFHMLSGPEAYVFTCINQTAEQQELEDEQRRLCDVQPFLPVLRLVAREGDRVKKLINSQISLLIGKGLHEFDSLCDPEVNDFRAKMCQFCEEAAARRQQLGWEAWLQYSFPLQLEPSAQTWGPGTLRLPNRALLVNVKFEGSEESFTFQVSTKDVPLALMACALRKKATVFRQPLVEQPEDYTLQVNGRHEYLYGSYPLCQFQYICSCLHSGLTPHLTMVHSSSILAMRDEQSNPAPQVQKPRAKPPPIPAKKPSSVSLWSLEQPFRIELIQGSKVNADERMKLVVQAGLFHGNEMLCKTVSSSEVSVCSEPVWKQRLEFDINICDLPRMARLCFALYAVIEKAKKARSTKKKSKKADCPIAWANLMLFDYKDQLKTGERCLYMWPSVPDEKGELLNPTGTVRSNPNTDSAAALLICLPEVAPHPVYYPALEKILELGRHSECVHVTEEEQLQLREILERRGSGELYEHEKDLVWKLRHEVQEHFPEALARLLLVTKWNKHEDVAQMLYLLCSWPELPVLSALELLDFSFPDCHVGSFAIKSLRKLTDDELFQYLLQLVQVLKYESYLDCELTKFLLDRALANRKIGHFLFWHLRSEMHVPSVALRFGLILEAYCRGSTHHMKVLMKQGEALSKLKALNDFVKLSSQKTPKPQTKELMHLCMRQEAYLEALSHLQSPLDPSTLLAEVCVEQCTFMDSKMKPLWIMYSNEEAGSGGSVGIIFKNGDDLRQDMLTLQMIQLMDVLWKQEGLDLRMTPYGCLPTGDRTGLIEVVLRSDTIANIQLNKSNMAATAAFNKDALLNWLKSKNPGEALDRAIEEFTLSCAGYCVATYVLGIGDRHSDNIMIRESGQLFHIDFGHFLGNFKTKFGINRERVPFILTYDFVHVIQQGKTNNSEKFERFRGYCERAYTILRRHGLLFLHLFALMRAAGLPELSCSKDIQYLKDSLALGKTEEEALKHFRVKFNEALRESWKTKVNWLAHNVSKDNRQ

[15] = Dose normalized AUC (0 to last) in Sprague-Dawley rat at 3 mg/kg, po by HPLC analysis; assay type: ADME, organism-based; conditions: in vivo
[16] = Oral bioavailability in Sprague-Dawley rat at 3 mg/kg by HPLC analysis; assay type: ADME, organism-based; conditions: in vivo
[17] = Volume of distribution in Sprague-Dawley rat at 1 mg/kg, iv by HPLC analysis; assay type: ADME, organism-based; conditions: in vivo
[18] = Dose normalized AUC (0 to last) in BALB/c mouse at 10 mg/kg, po by HPLC analysis; assay type: ADME, organism-based; conditions: in vivo
[19] = molecular target: Phosphatidylinositol 4,5-bisphosphate 3-kinase catalytic subunit gamma isoform (Mus musculus, UniProt Q9JHG7); test: Inhibition of PI3Kgamma in mouse RAW264.7 cells assessed as reduction in AKT phosphorylation at residue S473 treated with mouse C5a component and measured after 3 mins
[20] = Metabolic stability in Sprague-Dawley rat liver microsomes assessed as parent compound remaining at 10 uM preincubated for 10 mins in water bath followed by NADPH addition and measured after 60 mins by LC-MS/MS analysis; assay type: ADME, Microsome; conditions: read-out: Stability
[21] = Clearance in CD-1 mouse cryopreserved hepatocytes incubated for 10 mins under shaking condition by LC-MS/MS analysis; assay type: ADME, cell-based, Hepatocyte; conditions: read-out: CLH
[22] = Metabolic stability in human liver microsomes assessed as parent compound remaining at 10 uM preincubated for 10 mins in water bath followed by NADPH addition and measured after 60 mins by LC-MS/MS analysis; assay type: ADME, Microsome; conditions: read-out: Stability
[23] = Half life in Sprague-Dawley rat at 1 mg/kg, iv by HPLC analysis; assay type: ADME, organism-based; conditions: in vivo
[24] = tested on: BT-474; test: Antitumor activity against PI3KCA mutant human BT474 cells xenografted in BALB/c nude mouse assessed as tumor growth inhibition at 40 mg/kg, po administered once daily and measured after 30 days by caliper method relative to control; assay type: functional; conditions: BT-474, po, 720 h, read-out: TGI

Phosphatidylinositol 4,5-bisphosphate 3-kinase catalytic subunit gamma isoform, sequence (Q9JHG7 whole entry, canonical isoform): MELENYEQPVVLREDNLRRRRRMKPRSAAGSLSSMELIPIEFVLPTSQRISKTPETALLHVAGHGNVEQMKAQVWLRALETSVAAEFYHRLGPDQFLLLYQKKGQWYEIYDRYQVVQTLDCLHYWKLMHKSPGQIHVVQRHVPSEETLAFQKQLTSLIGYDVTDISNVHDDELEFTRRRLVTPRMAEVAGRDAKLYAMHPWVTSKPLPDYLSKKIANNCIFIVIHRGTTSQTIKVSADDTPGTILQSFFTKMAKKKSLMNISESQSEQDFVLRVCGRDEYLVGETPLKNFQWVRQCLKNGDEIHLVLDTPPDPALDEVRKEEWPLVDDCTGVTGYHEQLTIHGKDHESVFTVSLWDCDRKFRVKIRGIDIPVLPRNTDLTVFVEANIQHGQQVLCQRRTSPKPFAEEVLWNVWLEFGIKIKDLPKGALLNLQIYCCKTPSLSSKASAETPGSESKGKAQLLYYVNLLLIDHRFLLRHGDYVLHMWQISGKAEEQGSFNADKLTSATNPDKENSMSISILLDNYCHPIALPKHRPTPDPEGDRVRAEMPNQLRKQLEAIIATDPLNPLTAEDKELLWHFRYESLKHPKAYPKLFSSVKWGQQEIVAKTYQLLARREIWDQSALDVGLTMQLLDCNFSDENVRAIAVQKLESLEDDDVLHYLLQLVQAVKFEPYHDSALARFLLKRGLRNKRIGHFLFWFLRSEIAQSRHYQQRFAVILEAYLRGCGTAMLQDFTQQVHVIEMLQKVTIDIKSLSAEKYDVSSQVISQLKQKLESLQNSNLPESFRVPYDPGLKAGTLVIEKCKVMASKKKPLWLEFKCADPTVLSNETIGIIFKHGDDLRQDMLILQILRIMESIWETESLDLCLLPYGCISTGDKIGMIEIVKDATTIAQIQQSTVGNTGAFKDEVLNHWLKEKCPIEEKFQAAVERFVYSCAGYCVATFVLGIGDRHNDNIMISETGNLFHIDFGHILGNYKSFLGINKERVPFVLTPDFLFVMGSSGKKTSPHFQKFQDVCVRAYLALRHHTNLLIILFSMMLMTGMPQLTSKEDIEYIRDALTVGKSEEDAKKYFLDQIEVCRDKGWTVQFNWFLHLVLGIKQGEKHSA
Phosphatidylinositol 4,5-bisphosphate 3-kinase catalytic subunit beta isoform, sequence (P42338 whole entry, canonical isoform): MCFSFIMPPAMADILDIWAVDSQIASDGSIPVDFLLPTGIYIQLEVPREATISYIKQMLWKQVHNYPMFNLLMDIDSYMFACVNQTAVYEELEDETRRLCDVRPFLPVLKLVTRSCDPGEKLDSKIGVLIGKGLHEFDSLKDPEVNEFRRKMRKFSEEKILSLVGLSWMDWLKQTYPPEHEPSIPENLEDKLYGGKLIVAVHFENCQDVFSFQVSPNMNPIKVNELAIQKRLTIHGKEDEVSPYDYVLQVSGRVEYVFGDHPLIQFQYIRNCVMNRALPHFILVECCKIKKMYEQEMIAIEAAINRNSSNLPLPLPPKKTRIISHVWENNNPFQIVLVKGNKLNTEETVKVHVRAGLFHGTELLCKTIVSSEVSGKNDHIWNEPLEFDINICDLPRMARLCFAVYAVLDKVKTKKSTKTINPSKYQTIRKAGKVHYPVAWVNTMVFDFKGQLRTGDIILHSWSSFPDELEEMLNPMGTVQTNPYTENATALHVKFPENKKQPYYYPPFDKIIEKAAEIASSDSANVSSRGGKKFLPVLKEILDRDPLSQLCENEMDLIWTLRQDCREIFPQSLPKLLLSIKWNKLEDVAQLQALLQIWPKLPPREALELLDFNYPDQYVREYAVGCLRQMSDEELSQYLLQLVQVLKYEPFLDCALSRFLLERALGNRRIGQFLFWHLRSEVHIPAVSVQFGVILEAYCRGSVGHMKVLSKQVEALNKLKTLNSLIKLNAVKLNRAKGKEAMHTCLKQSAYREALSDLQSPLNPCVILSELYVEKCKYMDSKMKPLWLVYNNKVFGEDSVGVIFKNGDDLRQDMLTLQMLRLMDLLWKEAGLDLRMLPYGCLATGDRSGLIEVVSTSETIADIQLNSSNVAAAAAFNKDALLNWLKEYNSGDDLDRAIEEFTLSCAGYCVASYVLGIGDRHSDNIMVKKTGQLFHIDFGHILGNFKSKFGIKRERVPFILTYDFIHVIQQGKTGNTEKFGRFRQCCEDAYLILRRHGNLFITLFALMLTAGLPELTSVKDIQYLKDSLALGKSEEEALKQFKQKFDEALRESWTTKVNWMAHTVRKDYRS
Phosphatidylinositol 4,5-bisphosphate 3-kinase catalytic subunit alpha isoform, sequence (P42336 whole entry, canonical isoform): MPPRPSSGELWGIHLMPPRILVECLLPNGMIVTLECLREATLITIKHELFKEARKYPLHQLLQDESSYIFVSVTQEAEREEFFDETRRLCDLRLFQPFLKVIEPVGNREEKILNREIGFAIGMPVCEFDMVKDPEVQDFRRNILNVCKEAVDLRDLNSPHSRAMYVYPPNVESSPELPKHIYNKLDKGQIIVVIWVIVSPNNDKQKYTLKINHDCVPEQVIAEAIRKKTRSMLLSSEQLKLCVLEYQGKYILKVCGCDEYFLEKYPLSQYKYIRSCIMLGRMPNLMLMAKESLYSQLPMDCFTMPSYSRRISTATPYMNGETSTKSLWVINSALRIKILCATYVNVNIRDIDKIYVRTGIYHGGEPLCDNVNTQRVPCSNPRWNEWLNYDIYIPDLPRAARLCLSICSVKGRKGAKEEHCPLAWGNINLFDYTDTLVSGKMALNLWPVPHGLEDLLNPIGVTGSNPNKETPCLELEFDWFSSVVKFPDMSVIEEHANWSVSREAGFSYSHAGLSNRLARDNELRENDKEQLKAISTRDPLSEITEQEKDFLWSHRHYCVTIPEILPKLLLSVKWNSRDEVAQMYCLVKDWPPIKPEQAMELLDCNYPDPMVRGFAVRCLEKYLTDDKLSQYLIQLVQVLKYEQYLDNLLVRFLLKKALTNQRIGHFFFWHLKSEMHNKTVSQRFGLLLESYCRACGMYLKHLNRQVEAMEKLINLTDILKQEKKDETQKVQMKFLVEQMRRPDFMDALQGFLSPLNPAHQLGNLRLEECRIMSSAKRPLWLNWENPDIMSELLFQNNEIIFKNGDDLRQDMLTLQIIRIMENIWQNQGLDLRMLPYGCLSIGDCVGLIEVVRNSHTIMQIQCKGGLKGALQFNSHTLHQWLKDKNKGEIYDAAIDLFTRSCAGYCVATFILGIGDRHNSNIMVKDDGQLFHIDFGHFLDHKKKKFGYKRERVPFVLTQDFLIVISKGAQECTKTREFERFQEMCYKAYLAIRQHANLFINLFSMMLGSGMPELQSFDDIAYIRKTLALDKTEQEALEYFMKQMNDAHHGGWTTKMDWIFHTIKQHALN

Question: Which results are given for `CNC(=O)[C@H](C)Cn1cnc2ccc(-c3cnc(OC)c(NS(=O)(=O)c4ccc(F)cc4Cl)c3)cc2c1=O`?
Answer: Vd [1]: 0.179 L/kg; inhibition [2]: Dose-dependent effect; pIC50 [3]: 5.86; Cmax [4]: 37 µM; inhibition in vivo at 15 mg/kg [5]: 62.5%; fraction unbound at 4 h [6]: 0.014; remaining at 1 h, 10 µM [7]: 13.7%; half-life [8]: 0.966 h; fraction unbound at 4 h [9]: 0.014; pIC50 [10]: 8.74; remaining at 1 h, 10 µM [11]: 53.9%; CL/F [12]: 4.2 mL/min/kg; CLint scaled [13]: < 44 mL/min/kg; pIC50 [14]: 6.74; AUClast/dose [15]: 2711 nM·h; bioavailability [16]: 46.9%; Vd [17]: 0.321 L/kg; AUClast/dose [18]: 3090 nM·h; pIC50 [19]: < 5.00; remaining at 1 h, 10 µM [20]: 32%; CLint scaled [21]: 642 mL/min/kg; remaining at 1 h, 10 µM [22]: 44.6%; half-life [23]: 1.22 h; inhibition in vivo at 40 mg/kg [24]: 90.7%
